Results on six compounds are retold here after ChEMBL document CHEMBL3259564, “Synthesis and evaluation of immunostimulant plasmalogen lysophosphatidylethanolamine and analogues for natural killer T cells” (Bioorg Med Chem, 2014).

The test system of test [1] is 2H4. Nature of the test: Immunostimulatory activity in mouse NKT hybridoma 2H4 cells assessed as IL-2 production at 100 ng/ml after 24 hrs by plate-bound mCD1d presenting assay. The test is classed as functional, cell-based. In outline: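 Plates were coated with mouse CD1d protein overnight at 4 °C, PBS-washed and blocked with PBS/10% FCS for 1 h. Compound at 100 ng/mL was loaded for 24 h at 37 °C, then washed off. 2H4 NKT hybridoma cells were added, and IL-2 was measured by ELISA after 24 h. Data are mean ± SD of three independent experiments, with Student's t test against vehicle.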

The species entered for test [2] is Mus musculus. Nature of the test: Immunostimulatory activity in C57BL/6 mouse splenocytes assessed as IL-4/IFN-gamma ratio at 100 ng/ml after 72 hrs by ELISA. The class given is functional, cell-based. A digest of the protocol: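 Whole C57BL/6 splenocytes were given compound at 100 ng/mL or DMSO for 72 h in RPMI1640 with 10% FCS. Supernatant IL-4 and IFN-γ were measured by ELISA. The IL-4/IFN-γ ratio was normalized to the DMSO control. Triplicate, mean ± SD.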
Background: ELISA stands for enzyme-linked immunosorbent assay.

The species named for test [3] is Mus musculus. The experiment in a line: Immunostimulatory activity in C57BL/6 mouse splenocytes assessed as IFN-gamma production at 100 ng/ml after 72 hrs by ELISA. The test is classed as functional, cell-based. A digest of the protocol: (§1)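 C57BL/6 mouse splenocytes were cultured for 72 h with compound at 100 ng/mL or DMSO vehicle in RPMI1640 with 10% FCS, humidified 5% CO2. IFN-γ and IL-4 in the supernatants were measured by ELISA. Assays were run in triplicate and reported as mean ± SD.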

In test [4] the test system is Mus musculus. The experiment in a line: In vivo immunostimulatory activity in C57BL/6 mouse assessed as increase in serum IFN-gamma level at 1 ug, ip after 24 hrs by ELISA. The class given is functional, organism-based. In outline: (§2)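 C57BL/6 mice were given compound by intraperitoneal injection. Serum IFN-γ and IL-4 were measured at 2 h and at a later time point. Data are mean ± SD.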

Test [5] relates to Mus musculus. The experiment in a line: In vivo immunostimulatory activity in C57BL/6 mouse assessed as increase in serum IL-4 level at 1 ug, ip after 2 to 24 hrs by ELISA. The test is classed as functional, organism-based. In outline: as §2
The subject of test [6] is Mus musculus. Nature of the test: In vivo immunostimulatory activity in C57BL/6 mouse assessed as increase in serum IFN-gamma level at 1 ug, ip after 2 hrs by ELISA. The test is classed as functional, organism-based. A digest of the protocol:
as §2

For test [7], the species on record is Mus musculus. Nature of the test: Immunostimulatory activity in C57BL/6 mouse splenocytes assessed as IL-4 production at 100 ng/ml after 72 hrs by ELISA. The class given is functional, cell-based. In outline:
as §1

The source made the active and inactive calls. The calls are words filed in the database; no cut-off is given here.

As to `CCCCCCCC/C=C\CCCCCCCC(=O)OC[C@@H](O)COP(=O)(O)OCCN`, the result in test [1], in test [2], in test [3], in test [5], in test [6] and in test [7] was Active. The outcome in test [4] was inactive.

Regarding `CCCCC/C=C\C/C=C\CCCCCCCCC#COC[C@@H](O)COP(=O)(O)OCCN`, the result in test [1], in test [2], in test [3], in test [5] and in test [6] was Active. In addition, the outcome in test [4] was inactive.

With `CCCCCCCC/C=C\CCCCCCCCC#COC[C@@H](O)COP(=O)(O)OCCN`, the result in test [1], in test [2], in test [3], in test [5], in test [6] and in test [7] was Active. In test [4], the outcome was inactive.

With `CCCCCCCC/C=C\CCCCCCCCCCCCOC[C@@H](O)COP(=O)(O)OCCN`, the outcome in test [1], in test [2], in test [3], in test [5], in test [6] and in test [7] was Active. The result in test [4] was inactive.

With `CCCCC/C=C\C/C=C\CCCCCCCC/C=C\OC[C@@H](O)COP(=O)(O)OCCN`, the outcome in test [1], in test [2], in test [3], in test [5] and in test [6] was Active. Moreover, in test [4], the result was inactive.

For `CCCCCCCCCCCCCC/C=C\OC[C@@H](O)COP(=O)(O)OCCN`, the result in test [2], in test [3], in test [5], in test [6] and in test [7] was Active.
